# How the values were obtained:
# [1] = Protein binding in rat plasma; format: ADME, cell-free; conditions: read-out: PPB (converted)
# Rattus norvegicus = assay: Apparent elimination half life in rat at […], iv; format: ADME, organism-based; conditions: in vivo
# Cytochrome P450 3A4 = Cytochrome P450 3A4 (Homo sapiens, UniProt P08684); assay: Inhibition of CYP3A4 (unknown origin); format: ADME
# Cytochrome P450 2A6 = Cytochrome P450 2A6 (Homo sapiens, UniProt P11509); assay: Inhibition of CYP2A6 (unknown origin); format: ADME
# Cytochrome P450 2A6, sequence (P11509 whole entry): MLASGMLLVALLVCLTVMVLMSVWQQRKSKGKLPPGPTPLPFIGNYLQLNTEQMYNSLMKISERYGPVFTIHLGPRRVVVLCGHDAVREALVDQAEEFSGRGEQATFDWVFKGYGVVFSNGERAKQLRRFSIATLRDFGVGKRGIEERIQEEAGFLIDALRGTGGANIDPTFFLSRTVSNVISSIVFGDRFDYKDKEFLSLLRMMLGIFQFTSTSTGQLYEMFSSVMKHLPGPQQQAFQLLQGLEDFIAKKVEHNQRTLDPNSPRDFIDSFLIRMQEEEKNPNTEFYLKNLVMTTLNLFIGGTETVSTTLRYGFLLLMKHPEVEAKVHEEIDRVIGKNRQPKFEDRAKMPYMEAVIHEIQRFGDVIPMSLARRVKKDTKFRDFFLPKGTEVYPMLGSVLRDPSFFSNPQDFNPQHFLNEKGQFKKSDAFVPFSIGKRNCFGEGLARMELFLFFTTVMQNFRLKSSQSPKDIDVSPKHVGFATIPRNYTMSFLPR
# [2] = molecular target: 11-beta-hydroxysteroid dehydrogenase type 2 (Mus musculus, UniProt P51661); assay: Inhibition of mouse 11beta-HSD2
# 11-beta-hydroxysteroid dehydrogenase type 2 (Mus musculus, UniProt P51661), sequence (P51661 whole entry): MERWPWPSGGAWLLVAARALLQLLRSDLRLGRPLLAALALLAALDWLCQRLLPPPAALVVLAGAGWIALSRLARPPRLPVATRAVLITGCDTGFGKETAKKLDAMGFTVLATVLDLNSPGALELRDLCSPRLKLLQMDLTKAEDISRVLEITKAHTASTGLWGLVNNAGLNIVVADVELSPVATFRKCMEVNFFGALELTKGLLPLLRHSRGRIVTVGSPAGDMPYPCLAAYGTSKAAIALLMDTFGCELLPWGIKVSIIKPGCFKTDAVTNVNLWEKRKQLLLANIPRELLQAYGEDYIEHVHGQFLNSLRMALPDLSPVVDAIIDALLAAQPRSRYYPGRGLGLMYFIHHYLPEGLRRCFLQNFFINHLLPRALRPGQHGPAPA
# Plasma [3] = assay: Drug metabolism in cynomolgus monkey plasma assessed as ketone A formation at 1 mg/kg, iv; format: ADME, organism-based, Macaca fascicularis; conditions: in vivo
# [4] = Protein binding in mouse plasma; format: ADME, cell-free; conditions: read-out: PPB (converted)
# [5] = AUC (0 to 24 hrs) in cynomolgus monkey at 1 mg/kg, iv; format: ADME, organism-based, Macaca fascicularis; design: dose 1 mg/kg, time < 24 hr, route intravenous; conditions: in vivo
# Cytochrome P450 2E1 = Cytochrome P450 2E1 (Homo sapiens, UniProt P05181); assay: Inhibition of CYP2E1 (unknown origin); format: ADME
# Cytochrome P450 2E1, sequence (P05181 whole entry): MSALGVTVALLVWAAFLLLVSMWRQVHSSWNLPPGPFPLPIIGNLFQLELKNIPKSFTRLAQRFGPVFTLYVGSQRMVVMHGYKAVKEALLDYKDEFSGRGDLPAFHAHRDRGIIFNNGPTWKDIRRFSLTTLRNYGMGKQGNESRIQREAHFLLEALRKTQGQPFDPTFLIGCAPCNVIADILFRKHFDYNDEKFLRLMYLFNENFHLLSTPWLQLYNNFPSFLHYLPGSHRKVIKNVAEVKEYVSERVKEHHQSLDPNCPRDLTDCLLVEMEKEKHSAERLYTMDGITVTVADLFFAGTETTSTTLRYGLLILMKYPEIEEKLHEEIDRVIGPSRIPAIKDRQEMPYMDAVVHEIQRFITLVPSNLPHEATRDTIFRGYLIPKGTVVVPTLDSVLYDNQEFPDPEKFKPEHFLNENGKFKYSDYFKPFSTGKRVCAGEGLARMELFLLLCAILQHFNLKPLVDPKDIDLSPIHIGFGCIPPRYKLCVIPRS
# [6] = Permeability from apical to basolateral side in human Caco2 cells; format: ADME, cell-based; conditions: Caco-2, read-out: permeability
# [7] = Oral bioavailability in mouse at 10 mg/kg; format: ADME, organism-based; conditions: in vivo
# [8] = AUC (0 to 24 hrs) in dog at 1 mg/kg, iv; format: ADME, organism-based, Canis lupus familiaris; design: time < 24 hr, dose 1 mg/kg, route intravenous; conditions: in vivo
# [9] = Half life in human liver microsomes; format: ADME, microsome
# In short: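 Human liver microsome incubation; parent half-life determined.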
# Cynomolgus monkey [10] = assay: Toxicity in cynomolgus monkey assessed as HPA axis activation by measuring DHEA level at 1 to 10 mg/kg for 7 days; format: organism-based, Macaca fascicularis; conditions: in vivo, 168 h
# Cytochrome P450 1A2 = Cytochrome P450 1A2 (Homo sapiens, UniProt P05177); assay: Inhibition of CYP1A2 (unknown origin); format: ADME
# Cytochrome P450 1A2, sequence (P05177 whole entry): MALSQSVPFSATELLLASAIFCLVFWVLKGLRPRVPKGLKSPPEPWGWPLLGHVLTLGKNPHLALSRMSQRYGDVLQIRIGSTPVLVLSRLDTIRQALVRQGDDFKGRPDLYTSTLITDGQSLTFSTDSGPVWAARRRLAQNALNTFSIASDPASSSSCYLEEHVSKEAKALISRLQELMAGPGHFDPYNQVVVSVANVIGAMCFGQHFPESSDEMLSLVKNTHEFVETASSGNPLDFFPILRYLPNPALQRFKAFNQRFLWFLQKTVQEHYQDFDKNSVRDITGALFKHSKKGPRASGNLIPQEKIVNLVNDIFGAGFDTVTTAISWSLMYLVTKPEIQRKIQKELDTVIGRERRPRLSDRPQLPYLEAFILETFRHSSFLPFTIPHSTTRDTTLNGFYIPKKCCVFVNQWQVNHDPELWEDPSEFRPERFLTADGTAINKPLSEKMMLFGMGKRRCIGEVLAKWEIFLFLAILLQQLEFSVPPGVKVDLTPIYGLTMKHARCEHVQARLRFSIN
# [11] = Tmax in non-fasting diet-induced obese cynomolgus monkey administered via oral gavage; format: ADME, Macaca fascicularis; conditions: in vivo
# [12] = Apparent elimination half life in cynomolgus monkey at 1 mg/kg, iv; format: ADME, organism-based, Macaca fascicularis; conditions: in vivo, read-out: betat1/2(app) (converted)
# in vivo [13] = conditions: mouse, adipose tissue / plasma, iv, 5 mg/kg
# [14] = MRT in dog at 1 mg/kg, iv; format: ADME, organism-based, Canis lupus familiaris; conditions: in vivo
# [15] = Volume of distribution at steady state in dog at 1 mg/kg, iv; format: ADME, organism-based, Canis lupus familiaris; conditions: in vivo, read-out: Vdss
# [16] = molecular target: 11-beta-hydroxysteroid dehydrogenase type 2 (Homo sapiens, UniProt P80365); assay: Inhibition of human 11beta-HSD2 up to 30 uM
# 11-beta-hydroxysteroid dehydrogenase type 2 (Homo sapiens, UniProt P80365), sequence (P80365 whole entry): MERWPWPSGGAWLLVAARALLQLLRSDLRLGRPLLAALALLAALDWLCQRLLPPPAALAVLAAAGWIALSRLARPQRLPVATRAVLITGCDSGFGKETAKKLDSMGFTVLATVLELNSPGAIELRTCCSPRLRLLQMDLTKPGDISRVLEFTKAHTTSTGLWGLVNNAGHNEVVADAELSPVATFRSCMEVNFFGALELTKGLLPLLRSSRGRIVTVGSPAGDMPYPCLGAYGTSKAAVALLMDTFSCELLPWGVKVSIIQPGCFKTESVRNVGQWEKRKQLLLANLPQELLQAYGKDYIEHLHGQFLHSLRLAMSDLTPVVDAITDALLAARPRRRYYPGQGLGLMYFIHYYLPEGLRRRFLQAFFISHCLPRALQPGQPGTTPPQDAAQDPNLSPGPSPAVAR
# In short: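 Human 11β-HSD2 counter-screen in vitro; compound tested up to 30 μM.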
# [17] = Apparent elimination half life in mouse at 5 mg/kg, iv; format: ADME, organism-based; conditions: in vivo, read-out: betat1/2(app) (converted)
# [18] = AUC (0 to 24 hrs) in rat at 300 mg/kg; format: ADME, organism-based; design: dose 300 mg/kg, time < 24 hr; conditions: in vivo
# [19] = Oral bioavailability in dog at 2 mg/kg; format: ADME, organism-based, Canis lupus familiaris; conditions: in vivo
# Plasma [20] = assay: Drug metabolism in rat plasma assessed as ketone A formation at […], iv; format: ADME, organism-based; conditions: in vivo
# [21] = Volume of distribution at steady state in mouse at 5 mg/kg, iv; format: ADME, organism-based; conditions: in vivo, read-out: Vdss
# [22] = Metabolic stability in cynomolgus monkey liver microsomes assessed as UGT-mediated glucuronidation of compound by measuring half life in presence of UDPGA; format: ADME, Macaca fascicularis
# In short: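 Liver microsomal glucuronidation incubations in the presence of UDPGA; parent half-life determined.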
# Cynomolgus monkey [23] = assay: In vivo inhibition of 11beta-HSD1 in non-fasting diet-induced obese cynomolgus monkey assessed as plasma concentration required to show decrease in corticosterone excursion pretreated via oral gavage for 30 mins followed by DHC administration measured up to 60 mins by enzyme immunosorbent assay; format: functional, organism-based; conditions: Macaca fascicularis
# In short: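 Cynomolgus monkeys given test compound at a predetermined time before the experiment, chosen from its pharmacokinetics. Substrate DHC (rodent substrate, used in place of cortisone) given afterwards. Blood sampled at various times. Design otherwise similar to the mouse DHC challenge.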
# in vivo [24] = conditions: mouse, liver / plasma, iv, 5 mg/kg
# [25] = molecular target: 11-beta-hydroxysteroid dehydrogenase 1 (Mus musculus, UniProt P50172); assay: Inhibition of 11beta-HSD1 in mouse 3T3L1 cells; format: cell-based
# 11-beta-hydroxysteroid dehydrogenase 1, sequence (P50172 whole entry): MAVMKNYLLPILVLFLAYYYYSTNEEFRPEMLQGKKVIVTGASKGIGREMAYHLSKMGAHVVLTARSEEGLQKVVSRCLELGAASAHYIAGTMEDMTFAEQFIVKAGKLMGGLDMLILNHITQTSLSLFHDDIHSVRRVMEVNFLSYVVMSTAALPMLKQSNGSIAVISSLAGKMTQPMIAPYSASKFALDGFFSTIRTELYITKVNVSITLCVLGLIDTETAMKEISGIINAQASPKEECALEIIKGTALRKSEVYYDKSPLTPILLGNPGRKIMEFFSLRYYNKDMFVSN
# In short: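 Mouse adipocyte-like 3T3-L1 cell line, not genetically manipulated, so that inhibition acts on the cells' native mouse 11β-HSD1 activity.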
# [26] = Total plasma clearance in dog at 1 mg/kg, iv; format: ADME, organism-based, Canis lupus familiaris
# [27] = Aqueous solubility of the compound in pH 6.5 solution; format: physicochemical; conditions: pH 6.5, pH 6.5
# In short: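 Aqueous solubility measured at pH 6.5.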
# Cytochrome P450 3A4, sequence (P08684 whole entry): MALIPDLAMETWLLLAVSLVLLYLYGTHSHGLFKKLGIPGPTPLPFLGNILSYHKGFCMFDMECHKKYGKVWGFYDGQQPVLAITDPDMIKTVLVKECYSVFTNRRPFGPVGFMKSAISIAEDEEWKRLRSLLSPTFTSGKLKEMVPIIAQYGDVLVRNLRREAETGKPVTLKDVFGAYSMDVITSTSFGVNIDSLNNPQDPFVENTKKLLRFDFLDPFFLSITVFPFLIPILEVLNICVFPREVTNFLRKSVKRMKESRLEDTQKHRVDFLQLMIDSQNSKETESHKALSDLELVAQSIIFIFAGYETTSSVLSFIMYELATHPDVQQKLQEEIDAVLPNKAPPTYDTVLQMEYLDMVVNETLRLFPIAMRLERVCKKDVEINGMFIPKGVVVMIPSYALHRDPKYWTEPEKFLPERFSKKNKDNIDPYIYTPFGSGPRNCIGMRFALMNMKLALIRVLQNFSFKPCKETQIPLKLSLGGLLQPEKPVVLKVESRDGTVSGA
compound,measurement,setting,value
O=C(CC1(c2ccccc2)C2CC3CC1CC(C2)C3O)N1CC(O)C1 (stereo in doubt; form 2),fraction unbound,[1],0.35
same,betat1/2(app),Rattus norvegicus,3 h
same,IC50,Cytochrome P450 3A4,> 40 µM
same,IC50,Cytochrome P450 2A6,> 40 µM
same,IC50,[2],7.9 µM
same,Drug metabolism,Plasma [3],Metabolite_Detected
same,fraction unbound,[4],0.37
same,AUC(0-t) at 24 h,[5],2.3 µM·h
same,IC50,Cytochrome P450 2E1,> 40 µM
same,Papp A→B,[6],10.5 ×10⁻⁶ cm/s
same,bioavailability,[7],56%
same,AUC(0-t) at 24 h,[8],4.6 µM·h
same,half-life,[9],2.02 h
same,Activity,Cynomolgus monkey [10],Non-Toxic
same,IC50,Cytochrome P450 1A2,> 40 µM
same,Tmax,[11],0.5 h
same,half-life,[12],6 h
same,Kp,in vivo [13],0.15
same,MRT,[14],3.5 h
same,Vd,[15],3 L/kg
same,inhibition (INH),[16],Not Active
same,half-life,[17],2 h
same,AUC(0-t) at 24 h,[18],≤ 650 µM·h
same,bioavailability,[19],72%
same,Drug metabolism,Plasma [20],Metabolite_Detected
same,Vd,[21],2 L/kg
same,half-life,[22],> 3.33 h
same,EC50,Cynomolgus monkey [23],0.075 µM
same,Kp,in vivo [24],1 to 56
same,IC50,[25],0.0286 µM
same,clearance,[26],11 mL/min/kg
same,solubility,[27],1800 µg/mL
